Source: ChEMBL document CHEMBL1154607, “Searching for new cures for tuberculosis: design, synthesis, and biological evaluation of 2-methylbenzothiazoles” (J Med Chem, 2009)
Converted amounts (≈) assume the structure as drawn.

What was measured:
[1] = system: Mycobacterium tuberculosis; assay: Antimycobacterial activity against Mycobacterium tuberculosis H37Rv after 7 days by microplate alamar blue assay; format: functional; conditions: 168 h
Outline: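 M. tuberculosis H37Rv growth inhibition was read by microplate Alamar blue assay (MABA). The value is reported as the minimum inhibitory concentration (MIC), in μM.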

[2] = Cytotoxicity against african green monkey Vero cells after 72 hrs; format: cell-based; conditions: chlorocebus sabaeus, read-out: MIC
Outline: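 Toxicity was tested in Vero cells, and the value is reported as IC50 in μM.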

[3] = system: Trypanosoma brucei rhodesiense; assay: Antimicrobial activity against Trypanosoma brucei rhodesiense STIB 900 trypomastigote forms; format: functional, organism-based
[4] = system: Trypanosoma cruzi; assay: Antimicrobial activity against Trypanosoma cruzi Tulahuen C2C4 amastigote forms infected in rat L6 cells; format: functional, organism-based
[5] = system: Leishmania donovani; assay: Antimicrobial activity against Leishmania donovani MHOM/ET/67/L82 axenic amastigote forms; format: functional, organism-based
[6] = system: Plasmodium falciparum; assay: Antimicrobial activity against chloroquine and pyrimethamine-resistant Plasmodium falciparum K1 in erythrocytes; format: functional, organism-based

SMILES | MIC [1] [µM] | MCC at 72 h [2] [µM] | IC50 [3] [µM] | IC50 [4] [µM] | IC50 [5] [µM] | IC50 [6] [µM]
Cc1nc2cc(OCc3cc(C(=O)N[C@H](C(=O)NNC(=O)c4ccncc4)c4ccccc4)no3)ccc2s1 | 47.5 (≈ 25.8 µg/mL) |  |  |  |  | 
COC(=O)[C@@H](NC(=O)c1cc(COc2nc3ccccc3s2)on1)c1ccccc1 | 15.2 (≈ 6.44 µg/mL) | > 128 | 88.6 | 26.8 | 4.99 | > 5
COC(=O)c1ccccc1NC(=O)c1cc(COc2ccc3sc(C)nc3c2)on1 | 30.2 (≈ 12.8 µg/mL) | > 128 |  |  |  | 
Cc1nc2cc(OCc3cc(C(=O)N4CCCCC4)no3)ccc2s1 | 120 (≈ 42.7 µg/mL) |  |  |  |  | 
COC(=O)[C@H](CCSC)NC(=O)c1cc(COc2ccc3sc(C)nc3c2)on1 | 3.7 (≈ 1.61 µg/mL) | > 128 |  |  |  | 
Cc1nc2cc(OCc3cc(C(=O)N[C@H](C(=O)O)c4ccccc4)no3)ccc2s1 | > 128 |  | 89.5 | > 90 | 32.3 | > 5
Cc1nc2cc(OCc3cc(C(=O)N(C)C)no3)ccc2s1 | > 128 |  |  |  |  | 
COC(=O)[C@@H](NC(=O)c1cc(COc2cccc3sc(C)nc23)on1)c1ccccc1 | 7.4 (≈ 3.24 µg/mL) | > 128 | > 90 | 18.8 | 4.12 | > 5
Cc1nc2cc(OCc3cc(C(=O)N4CCN(C)CC4)no3)ccc2s1 | > 128 | > 128 |  |  |  | 
Cc1nc2cc(OCc3cc(C(=O)O)no3)ccc2s1 | > 128 |  |  |  |  | 
CCN(CC)C(=O)c1cc(COc2ccc3sc(C)nc3c2)on1 | > 128 |  |  |  |  | 
COC(=O)[C@@H](NC(=O)c1cc(COc2ccccc2)on1)c1ccccc1 | 3.5 (≈ 1.28 µg/mL) | > 128 | > 90 | 45.9 | 13.5 | > 5
COC(=O)[C@@H](NC(=O)c1cc(COc2ccc3sc(-c4cccc(C(F)(F)F)c4)nc3c2)on1)c1ccccc1 | 59.5 (≈ 33.8 µg/mL) |  |  |  |  | 
COC(=O)[C@H](Cc1ccccc1)NC(=O)c1cc(COc2ccc3sc(C)nc3c2)on1 | 14.4 (≈ 6.5 µg/mL) | > 128 |  |  |  | 
COC(=O)[C@@H](NC(=O)c1nc(COc2ccc3sc(C)nc3c2)cs1)c1ccccc1 | 62.5 (≈ 28.3 µg/mL) |  | 37.5 | 14.5 | 4.44 | 4.86
Cc1nc2cc(OCc3cc(C(=O)N4CCOCC4)no3)ccc2s1 | > 128 |  |  |  |  | 
COC(=O)[C@@H](NC(=O)c1cc(COc2ccc3sc(C)nc3c2)on1)c1ccccc1Cl | 15.5 (≈ 7.31 µg/mL) | > 128 |  |  |  | 
COC(=O)[C@H](CC(C)C)NC(=O)c1cc(COc2ccc3sc(C)nc3c2)on1 | 3.8 (≈ 1.59 µg/mL) | > 128 | 18.7 | 12.3 | 2.79 | 4.57
COC(=O)[C@@H](NC(=O)c1cc(COc2ccc3sc(C)nc3c2)on1)c1ccccc1 | 1.4 (≈ 0.612 µg/mL) | > 128 | 74.2 | > 90 | 27.5 | 3.97

SMILES | MIC [1] [µM] | MCC at 72 h [2] [µM] | IC50 [3] [µM] | IC50 [4] [µM] | IC50 [5] [µM] | IC50 [6] [µM]
COC(=O)[C@@H](NC(=O)c1ccc2sc(C)nc2c1)c1ccccc1 | 13 (≈ 4.43 µg/mL) | > 128 |  |  |  | 
Cc1nc2cc(OCc3cc(C(=O)N4CCNCC4)no3)ccc2s1 | > 128 |  |  |  |  | 
Cc1nc2cc(OCc3cc(C(=O)N[C@H](C(=O)NO)c4ccccc4)no3)ccc2s1 | > 128 |  | 0.415 | 6.2 | 3.25 | 1.82
Cc1nc2cc(OCc3cc(C(=O)N4CCCCO4)no3)ccc2s1 | 7.8 (≈ 2.8 µg/mL) |  |  |  |  | 
COC(=O)[C@H](NC(=O)c1cc(COc2ccc3sc(C)nc3c2)on1)c1ccccc1 | 1.9 (≈ 0.831 µg/mL) | > 128 | 89.5 | 37.5 | 22.3 | 3.33
Cc1nc2cc(OCc3cc(C(=O)NCc4ccccc4)no3)ccc2s1 | > 128 |  | 86.9 | > 90 | 8.8 | 3.43
CCOC(=O)c1cc(COc2ccc3sc(C)nc3c2)on1 | > 128 |  |  |  |  | 
Cc1nc2cc(OCc3cc(C(=O)NO)no3)ccc2s1 | > 128 |  | 1.85 | 15.9 | 6.06 | 2.76
Cc1nc2cc(OCc3cc(C(=O)N[C@H](CO)c4ccccc4)no3)ccc2s1 | > 128 |  | 31.2 | > 90 | > 90 | 2.56
COC(=O)[C@@H](NC(=O)c1cc(C)on1)c1ccccc1 | 37 (≈ 10.1 µg/mL) | > 128 | > 90 | > 90 | 56.3 | > 5
COC(=O)[C@@H](NC(=O)c1cc(COc2ccc3sc(C)nc3c2)on1)c1ccc(OC)cc1 | 12.2 (≈ 5.7 µg/mL) | > 128 |  |  |  | 
COC(=O)[C@@H](NC(=O)c1cc(COc2ccc3sc(C)nc3c2)on1)c1ccc(O)cc1 | 15.4 (≈ 6.98 µg/mL) | > 128 | 88.9 | 26.4 | 4.48 | 2.5
Cc1nc2cc(OCc3cc(C(=O)NNC(=O)c4ccncc4)no3)ccc2s1 | 4.4 (≈ 1.8 µg/mL) | > 128 | 38 | > 90 | > 90 | > 5
COC(=O)[C@@H](NC(=O)c1cc(COc2ccc3sc(C)nc3c2)on1)C(C)C | > 128 |  |  |  |  | 
COC(=O)[C@@H](NC(=O)c1cc(CSc2nc3ccccc3s2)on1)c1ccccc1 | 13 (≈ 5.71 µg/mL) | > 128 | 88.9 | 16.9 | 6.03 | > 5
O=C(Cn1ccnc1[N+](=O)[O-])NCc1ccccc1 [BENZNIDAZOLE] |  |  |  | 0.521 |  | 
NNC(=O)c1ccncc1 [ISONIAZID] | 0.5 (≈ 0.0686 µg/mL) | > 128 |  |  |  | 
CCCCCCCCCCCCCCCCOP(=O)([O-])OCC[N+](C)(C)C [MILTEFOSINE] |  |  |  |  | 0.142 | 
CO[C@H]1/C=C/O[C@@]2(C)Oc3c(C)c(O)c4c(O)c(c(/C=N/N5CCN(C)CC5)c(O)c4c3C2=O)NC(=O)/C(C)=C\C=C\[C@H](C)[C@H](O)[C@@H](C)[C@@H](O)[C@@H](C)[C@H](OC(C)=O)[C@@H]1C [RIFAMPIN] | 0.1 (≈ 0.0823 µg/mL) | 127 |  |  |  | 
